Bioassay records deposited in PubChem BioAssay by several laboratories.
FLuc inh counter: Photinus pyralis luciferase inhibition counter-screen; 200,000 tested, 1.5% active; inhibition, % at 10 µM; ATPLite firefly luciferase biochemical luminescence, 10 min; P08659;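 active = inhibition above about 50% when tested at 10 µM, limit read from the data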
Target sequence (P08659 whole entry, looked up): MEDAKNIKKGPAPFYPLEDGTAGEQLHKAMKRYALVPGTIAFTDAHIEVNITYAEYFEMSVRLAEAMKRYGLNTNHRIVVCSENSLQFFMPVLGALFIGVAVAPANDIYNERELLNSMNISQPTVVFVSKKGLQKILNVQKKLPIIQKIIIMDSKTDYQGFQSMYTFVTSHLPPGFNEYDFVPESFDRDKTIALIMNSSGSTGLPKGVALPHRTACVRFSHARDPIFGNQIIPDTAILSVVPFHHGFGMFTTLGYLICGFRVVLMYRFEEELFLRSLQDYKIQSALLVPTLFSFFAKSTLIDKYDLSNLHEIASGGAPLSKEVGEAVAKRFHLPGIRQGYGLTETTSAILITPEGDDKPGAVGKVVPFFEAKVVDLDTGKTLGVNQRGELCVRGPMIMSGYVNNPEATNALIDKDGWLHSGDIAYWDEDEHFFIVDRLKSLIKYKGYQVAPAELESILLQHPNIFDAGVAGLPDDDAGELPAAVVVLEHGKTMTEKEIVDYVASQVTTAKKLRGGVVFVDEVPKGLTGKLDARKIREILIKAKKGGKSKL
FLuc act counter: firefly luciferase counter-screen for stimulation assays. P08659. ATPlite luciferase biochemical, luminescence, 10 min; 0 = ATP-free wells, 1 = DMSO control. activation factor at 10 µM. 200,000 tested, under 10 active. AID 1027;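 active = luciferase activation factor, scaled between plate controls, of at least 2 with compound at 10 µM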
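Assay system: Luciferase/luciferin reagent mix; Medium: PBS as buffer for the ATP substrate; Dosing: test compounds dosed from 2 mM stocks in 100% DMSO; Times: 10 min, room temperature; Signal: luminescence from luciferase reaction; Read-out: luciferase activation; Controls: No-ATP low control, compound-free enzyme-plus-ATP high control.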
C8 TRAIL sens: caspase-8 TRAIL sensitization. NB7+C8 cells + TRAIL, ATPlite viability luminescence. inhibition (viability loss, TRAIL sensitization), % at 10 µM. AID 624354. 360,000 tested, 1% active;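 active = compounds causing at least 50% loss of cell viability in the single-dose screen, relative to plate controls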
NF-kB neuron act: compounds increasing NF-kB expression in human neuronal cells; AID 1239; NF-kB reporter expression; stronger effect = higher value; 190,000 tested, 1.6% active; fold change at 12.5 µM; in the data active = fold change above about 3.3
PPC-1+TRAIL kill: kills PPC-1 cancer cells in the presence of TRAIL | PPC-1 cells + TRAIL, ATPLite viability luminescence | cell killing (% activity), % at 4 µM or 5 µM | 220,000 tested, 0.41% active | AID 1443;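 active = cell killing above 50% in the first pass at 4 µM, then a duplicate retest at 5 µM averaging 50% or more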;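 also: plate controls were cells with TRAIL plus DMSO for no effect and medium-only wells lacking cells for full effect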
APP 5'UTR act: activates APP 5'UTR luciferase reporter; 190,000 tested, 1% active; AID 1276; activation, % at 2 µM; SH-SY5Y APP 5'UTR luciferase reporter, luminescence; zero percent = DMSO vehicle wells;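 active = activation above a set limit, based on mean plus 3 SD of controls, cut at about 140% in these data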
* = called active by the depositor; . = no result shown. Shown are actives, neighbours in structure and some others; about 2.2% of the full set was active somewhere.

SMILES	FLuc inh counter	FLuc act counter	C8 TRAIL sens	NF-kB neuron act	PPC-1+TRAIL kill	APP 5'UTR act
C/C(=N\NC(=O)c1ccc2c(c1)OCO2)c1ccco1	81.9*	0.2	52.0*	2.84	36.6	60.3
C[C@@H](NC(=O)[C@@H]1CCCN1C(=O)[C@@H]1CCCN1C(=O)c1cccs1)c1ccccc1	.	.	-13.6	.	.	.
O=[N+]([O-])c1cccc(S(=O)(=O)Nc2ccccn2)c1	.	.	-8.8	.	.	.
Cc1cc(=O)oc2cc(OCC(=O)NC3(C#N)CCCCC3)c(Cl)cc12	.	.	-10.1	.	.	.
C/C(=N\NC(=O)c1cc(O)ccc1O)c1cccc(NC(=O)c2cccc(Cl)c2)c1	.	.	9.4	.	.	.
CC#CC(=O)N1CCC(CCC(=O)N(C)Cc2ccccc2)CC1	.	.	-3.5	.	.	.
Cc1ccc(CNc2nc3ccccc3n2C)cc1	.	.	58.3*	.	.	.
Cc1ccc(/C=C/C(=O)Nc2ccccc2C(N)=O)cc1	93.4*	0.1	84.0*	5.32*	84.3*	183.4*
Cc1ccc(/C=C/C(=O)NC2CCCCCCC2)o1	8.5	0.9	-2.8	2.49	8.8	29.7
O=C(Nc1ccc2c(c1)OCO2)c1ccc(Cl)cc1Cl	.	.	71.1*	.	.	.
Cc1ccc(S(=O)(=O)Cc2cc(F)c([N+](=O)[O-])cc2[N+](=O)[O-])cc1	.	.	64.8*	.	.	.
COc1ccc(S(=O)(=O)N2Cc3ccccc3CC2C(=O)Nc2nccs2)cc1OC (stereo unspecified)	-6.1	1.1	7.8	1.35	16.5	162.9*
CN(C(=O)c1cccc(NC(=O)Cc2ccc(NC(=O)C3CCN(C(=O)C4CC4)CC3)cc2)c1)C1CCCC1	.	.	-3.9	.	.	.
O=C(/C=C/c1ccco1)Nc1ccccn1	69.1*	0.3	19.7	3.21	28.8	72.9
Cc1ccccc1C(=O)NCCSc1ccccc1	6.9	0.9	-7.1	3.63*	4.4	92.0
CCCCC(=O)N/N=C/c1ccc(Sc2cccc3cccnc23)o1	-2.0	1	0.5	4.38*	4.7	0.6
O=C(O)c1ccc(NC(=S)NC(=O)c2ccc(-c3ccc(Br)cc3)o2)cc1	.	.	7.1	.	.	.
Cc1ccc2nc(NC(=O)Cc3cccs3)sc2c1	5.7	0.9	21.9	3.7*	23.2	93.6
CCC(OC(=O)c1ccc(S(C)(=O)=O)c([N+](=O)[O-])c1)C(=O)NC1C2CC3CC(C2)CC1C3 (stereo unspecified)	.	.	74.2*	.	.	.
C(=N\Nc1ccccc1)/c1ccc(N2CCOCC2)cc1	19.7	0.8	-10.3	1.37	18.8	105.8
Fc1cccc(NCCc2c[nH]c3ccccc23)n1	.	.	19.4	.	.	.
O=C(Nc1ccc2c(c1)OCCO2)C(=O)c1c[nH]c2ccccc12	.	.	81.7*	.	.	.
Cc1nn(C)c(C)c1CNC(=O)Nc1cccc(Cl)c1	16.6	0.8	8.6	4.56*	28.6	32.0
Cc1cc(OCc2nc(N)nc(N)c2-c2ccc(Cl)c(Cl)c2)ccc1[N+](=O)[O-]	.	.	83.2*	.	.	.
COc1cc(SC)ccc1C(=O)Nc1ccc(OCC(=O)N2CCOCC2)cc1	.	.	85.8*	.	.	.
SMILES	FLuc inh counter	FLuc act counter	C8 TRAIL sens	NF-kB neuron act	PPC-1+TRAIL kill	APP 5'UTR act
Cc1ccc(NS(=O)(=O)c2ccc(C(=O)NNC(=O)c3ccccc3O)cc2)cc1	.	.	7.9	.	.	.
CCN(CC)C(=O)C1=C(C)N(CCC2=CCCCC2)C(=O)C(CC(=O)NC(c2ccccc2)c2ccccc2)C1 (stereo unspecified)	.	.	3.1	.	.	.
O=C(/C=C/c1cccs1)Nc1cccc(NC(=O)/C=C/c2cccs2)n1	60.5*	0.4	73.1*	0.71	27.7	45.3
O=C(Nc1ccccc1N1CCOCC1)C1CCCO1 (stereo unspecified)	.	.	12.0	.	.	.
COc1cc(/C=N/NC(=O)c2cccc(S(=O)(=O)N3CCCC3)c2)cc(OC)c1O	.	.	-7.1	.	.	.
Fc1ccc(CSc2nc3ncccc3[nH]2)cc1	44.8	0.6	11.7	1.47	31.4	27.4
Cc1ccc(-c2cc(C(=O)NCc3ccccn3)c3ccccc3n2)cc1C	52.2*	0.5	40.9	0.83	28.4	-4.8
CCCOc1ccc(/C(O)=C2/C(=O)C(=O)N(CCCn3ccnc3)C2c2ccc(C)o2)cc1 (stereo unspecified)	.	.	-14.1	.	18.9	.
CN(C)c1ccc(C(=O)n2nnc3ccccc32)cc1	80.9*	0.2	25.9	1.99	26.5	-6.4
Fc1ccc(CNC(=S)NC2CCCC2)cc1	-7.1	1.1	-5.9	1.05	40.6	1.6
Cc1ccc2nc(SCC(=O)Nc3cc(C)on3)[nH]c2c1	-6.2	1.1	-0.3	0.91	28.8	6.2
Nc1ccc(C(=O)Nc2ccccc2C(=O)O)cc1	53.8*	0.5	19.7	1.15	23.4	7.0
O=C(Nc1ccc(Oc2c(F)c(F)c(F)c(F)c2F)cc1)OC1CCN2Cc3ccccc3N=C12 (stereo unspecified)	.	.	69.2*	.	-16.6	.
Cc1ccc(/C=C/C(=O)c2nc3ccccc3[nH]2)cc1	93.5*	0.1	45.8	1.65	14.7	-2.2
c1ccc2nc(-c3nc4ccccc4o3)ccc2c1	88.5*	0.1	75.7*	1.1	23.2	114.7
CC(=O)c1c(C)[nH]c(C(=O)COC(=O)CCCOc2ccccc2)c1C	-6.6	1.1	-9.6	1.08	0.9	-0.3
O=C(CCSc1ccccn1)Nc1ccc(Br)cc1	2.0	1	16.6	3.38*	13.8	65.1
Cc1ccc(O)c(NC(=O)c2noc3c2CCCCC3)c1	65.3*	0.3	11.5	9.75*	44.6	211.5*
O=C1CC(Sc2nnnn2C2CCCCC2)C(=O)N1c1ccccc1 (stereo unspecified)	57.1*	0.4	4.6	1.01	7.3	4.0
CCc1ccc(/C=N/Nc2nn[nH]n2)cc1	-3.7	1	-1.2	1.03	-1.5	-3.5
COc1cc(SC)ccc1C(=O)NCCc1ccccc1	5.9	0.9	6.6	3.52*	10.6	85.4
Cc1ccc(NC(=O)c2c(Cl)n(C)c3ccccc23)cc1	33.8	0.7	34.5	1.68	12.6	36.6
COc1ccc2[nH]c(C(=O)N3CCN(Cc4ccccc4)CC3)cc2c1OC	.	.	-10.1	.	.	.
COc1ccc(C(=O)Nc2ccc3[nH]ncc3c2)cc1	.	.	75.3*	.	.	.
Cc1cc(S(=O)(=O)NCc2cccnc2)ccc1F	.	.	1.8	.	.	.
CC(C)CCn1c(COc2ccccc2)nn(CCC#N)c1=S	.	.	-0.4	.	.	.
COc1cc(SC)ccc1C(=O)Nc1cccc(C)n1	69.5*	0.3	43.5	1.01	.	243.6*
Cc1ccc2nc(N3CCN(c4cccc(C)c4C)CC3)c3nnnn3c2c1	-6.6	1.1	2.6	0.66	3.6	-5.7
CCc1nnc(NC(=O)c2sc3nc4c(cc3c2N)CCCCC4)s1	68.3*	0.3	36.3	3.37*	48.7	70.0
